7 compounds from ChEMBL document CHEMBL4196168 (J Med Chem, 2018) can be followed below.

Activity calls are given as the source filed them. The calls are words filed in the database; no cut-off is given here.

In data set [1] the target is Transthyretin (Homo sapiens) (UniProt P02766). Description: Binding affinity to transthyretin in human serum assessed as protein occupancy at 2:1 compound to TTR ratio by fluorescent probe exclusion assay.
For data set [2] the target is unchanged. The data set is described as follows: Binding affinity to transthyretin (unknown origin) in pH 7.4 PBS buffer assessed as protein occupancy at 1:1 compound to TTR ratio by fluorescent probe exclusion assay.
For data set [3] the target is unchanged. The data set is described as follows: Binding affinity to transthyretin (unknown origin) assessed as free TdeltaS changes by ITC method. On the technique in general: ITC needs no label: the signal is the heat of the interaction.
Data set [4] has the same target. The data set is described as follows: Binding affinity to transthyretin in human serum assessed as protein stabilization at 2:1 compound to TTR ratio after 72 hrs by Western blot. Background: In western blotting, separated proteins are transferred to a membrane and probed.
For data set [5] the target is unchanged. Description: Binding affinity to transthyretin (unknown origin) assessed as free energy changes by ITC method.
Data set [6] shares this target. Description: Binding affinity to transthyretin (unknown origin) assessed as free enthalpy changes by ITC method.
Data set [7] has the same target. To be noted: 10 uM.
Data set [8] deals with T1, Albumin (Homo sapiens, UniProt P02768). The data set is described as follows: Binding affinity to human serum albumin assessed as compound level bound to protein at 30 uM measured immediately after gel filtration. Particulars: isolated protein. Type of data set: ADME. In short, it runs like this:
(§1)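 Compound (30 μM) preincubated 1 hr at 37 °C with purified human serum albumin (600 μM) in 10 mM sodium phosphate, 100 mM KCl, 1 mM EDTA, pH 7.6; gel filtration, then dialysis against buffer 24 hr at room temperature; albumin-bound compound quantified by HPLC at time zero and after dialysis; mean ± SD, n = 3.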
On the technique in general: SEC sorts molecules by how far they enter the pores of the column.

For data set [9], the target named is Transthyretin (Homo sapiens) (UniProt P02766). To be noted: 10 uM. This is another data set of the same source.
Data set [10] has the same target. Description: Binding affinity to transthyretin (unknown origin) in human serum assessed as protein occupancy at 200 uM by fluorescent probe exclusion assay.
In data set [11] the target is T1, Albumin. The data set is described as follows: Binding affinity to human serum albumin. The format is ADME.
For data set [12], the target named is T2, Transthyretin (Canis lupus familiaris) (UniProt A0A8I3NFK0). Description: Binding affinity to transthyretin in dog serum assessed as protein occupancy at 10 uM by fluorescent probe exclusion assay. A digest of the protocol: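 Pooled commercial beagle dog serum (TTR 4.6 μM) with compound (10 μM, from DMSO stock) and FPE probe (final 3.6 μM); fluorescence ex 328/em 384 nm read for 6 hr at rt; % occupancy at 3 hr versus probe-alone DMSO control; mean ± SD, n = 4.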

Data set [13] in a line: Cmax in human at 80 mg qd. Type of data set: ADME, organism-based. Details: dose 80 mg. Particulars: in vivo.
Data set [14] has as its target T1, Albumin. The data set is described as follows: Binding affinity to human serum albumin assessed as compound level bound to protein at 30 uM measured 124 hrs after dialysis. The format is ADME. To be noted: isolated protein, 24 h, in the assay text read “24 hrs” for “124 hrs”. In short, it runs like this:
as §1

The target in data set [15] is Transthyretin (Homo sapiens) (UniProt P02766). Particulars: 10 uM. The source holds these as a separate data set.
Data set [16] shares this target. To be noted: 10 uM. The source holds these as a separate data set.
Data set [17] shares this target. Particulars: 10 uM. The source holds these as a separate data set.
In data set [18] the target is T2, Transthyretin (Canis lupus familiaris). Description: Binding affinity to transthyretin in dog serum assessed as protein stabilization at 10 uM by Western blot. A digest of the protocol: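 Pooled dog serum with compound (10 μM) or DMSO acidified in acetate buffer pH 4.0 for 0 and 72 h, glutaraldehyde crosslinked, SDS-PAGE, immunoblotted with anti-TTR antiserum (1:2,000); tetramer band intensity expressed relative to DMSO control at 0 hr; mean ± SD, n = 3.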

The nature of data set [19]: Cmax in human at 250 mg bid. Particulars: in vivo. The format is ADME, organism-based. Details: dose 250 mg.
In data set [20] the target is Transthyretin (Homo sapiens) (UniProt P02766). Particulars: 20 uM.
In data set [21] the test system is Canis familiaris. Description: In-vivo binding affinity to transthyretin in beagle dog serum assessed as protein occupancy 20 mg/kg/day […] dosed as single administration via oral gavage. Type of data set: functional, organism-based. To be noted: Canis lupus familiaris. In short, it runs like this: (§2)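 Beagle dogs (2M/2F per group) received one oral gavage dose of 5 or 20 mg/kg in 0.5% methylcellulose; serum collected pre-dose and at 2, 4, 6, 8, 12, 24 hr; compound level by LCMS and TTR occupancy by FPE assay in serum (probe plus DMSO added).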

Data set [22] deals with T1, Albumin. The data set is described as follows: Binding affinity to human serum albumin by ITC method. The format is ADME.
The test system of data set [23] is Canis familiaris. The data set is described as follows: In-vivo binding affinity to transthyretin in beagle dog serum assessed as protein occupancy 5 mg/kg/day […] dosed as single administration via oral gavage. Type of data set: functional, organism-based. To be noted: Canis lupus familiaris. A digest of the protocol:
as §2

Data set [24] has as its system Canis familiaris. Description: In-vivo binding affinity to transthyretin in beagle dog serum assessed as protein occupancy at 50 to 200 mg/kg/day dosed daily via oral gavage for 7 days by fluorescent probe exclusion assay. The format is functional, organism-based. To be noted: Canis lupus familiaris. A digest of the protocol: (§3)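 Male and female beagle dogs gavaged daily 7 days with vehicle (6M/6F) or compound in 0.5% methylcellulose at 50 (2M/2F), 100 (2M/2F) or 200 mg/kg (6M/6F); jugular serum taken pre-dose day 1, pre-dose day 7 and 1 hr post-dose day 7; TTR occupancy by serum FPE assay, read at 3 hr.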

Data set [25] relates to Canis familiaris. The data set is described as follows: In-vivo binding affinity to transthyretin in beagle dog serum assessed as protein occupancy measured at 1 hr post dose on day 7 at 50 to 200 mg/kg/day dosed daily via oral gavage for 7 days by fluorescent probe exclusion assay. Type of data set: functional, Canis lupus familiaris. A digest of the protocol: as §3
Data set [26] concerns Canis familiaris. Description: In-vivo binding affinity to transthyretin in beagle dog serum assessed as protein occupancy measured on day 7 at 50 to 200 mg/kg/day dosed daily via oral gavage for 7 days by fluorescent probe exclusion assay. Type of data set: functional, Canis lupus familiaris. In short, it runs like this:
as §3

T1 sequence (P02768 whole entry): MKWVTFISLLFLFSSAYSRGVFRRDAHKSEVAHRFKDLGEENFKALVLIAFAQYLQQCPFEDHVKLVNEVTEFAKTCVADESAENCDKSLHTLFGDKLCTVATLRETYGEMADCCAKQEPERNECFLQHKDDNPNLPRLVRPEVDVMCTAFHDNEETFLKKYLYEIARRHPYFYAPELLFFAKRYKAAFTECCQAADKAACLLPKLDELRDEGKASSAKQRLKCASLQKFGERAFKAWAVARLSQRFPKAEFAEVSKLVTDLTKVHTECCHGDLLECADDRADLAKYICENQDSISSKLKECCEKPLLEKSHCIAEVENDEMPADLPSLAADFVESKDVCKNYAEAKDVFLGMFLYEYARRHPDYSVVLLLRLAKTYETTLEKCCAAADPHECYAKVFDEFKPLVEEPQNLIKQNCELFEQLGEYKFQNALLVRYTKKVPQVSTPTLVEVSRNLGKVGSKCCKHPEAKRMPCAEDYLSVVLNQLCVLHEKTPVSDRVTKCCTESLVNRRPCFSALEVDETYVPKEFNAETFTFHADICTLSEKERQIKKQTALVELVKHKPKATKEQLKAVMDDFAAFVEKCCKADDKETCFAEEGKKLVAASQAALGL

As for `COC(=O)c1ccc(F)c(OCCCc2c(C)n[nH]c2C)c1`, the Occ in data set [1] was determined as 63.2%; in [2], 38.5%. Also, in data set [3], the TdeltaS was 2.5 kcal/mol. Besides, the Activity in data set [4] is 70.4%. Further, the deltaG in data set [5] is -8.99 kcal/mol. Moreover, in [6], the deltaH was -6.49 kcal/mol.
Turning to `Cc1n[nH]c(C)c1CCCOc1cc(C(=O)O)ccc1I`, the values for the Occ in data set [1] and in data set [2] were 75.9% and 58.3%, respectively. Moreover, in data set [3], the TdeltaS is -0.21 kcal/mol. Further, the Activity in data set [4] was 86.7%. In addition, the deltaG in [5] is -9.61 kcal/mol. Moreover, the deltaH in [6] was -9.82 kcal/mol.
In the case of `CCc1n[nH]c(CC)c1CCCOc1cc(C(=O)O)ccc1F`, the values for the Occ in [1] and in [2] were 20.8% and 17.2%, respectively. Besides, the TdeltaS in data set [3] was 6 kcal/mol. Moreover, the Activity in [4] stood at 23.2%. Further, the deltaG in data set [5] was -8.1 kcal/mol. For the same compound, the deltaH in [6] was -2.1 kcal/mol.
Broadly, the Kd is the concentration at which binding is half-saturated. Low readings indicate a tighter complex, high ones a looser complex. Broadly, the Cmax is the maximum level reached in the sampled fluid or tissue. Consider `O=C(O)c1ccc2nc(-c3cc(Cl)cc(Cl)c3)oc2c1`, for which the Occ stood at 68.2% in data set [7]; 41.5% in data set [9]; 65% in data set [10]; 49% in [1]; 49.9% in [2]. The results for the PB in data set [8] and in [14] were 24.1 µM and 18.8 µM, respectively. Also, in data set [11], the Kd was found to be 2.5 µM. Further, the outcome in [12] and in data set [18] was Active. For the same compound, in data set [13], the highest level (Cmax) was 20 µM. In addition, in [3], the TdeltaS turned out to be 6.39 kcal/mol. Further, the Occ entry in data set [15], in data set [16] and in data set [17] was “Active” throughout. Further, the Activity in [4] is 41.5%. Besides, the deltaH in data set [6] is -5 kcal/mol.
As to `O=C(O)c1cc(-c2ccc(F)cc2F)ccc1O` [DIFLUNISAL], the highest level in data set [19] (Cmax) was 200 µM. Further, the values for the Occ in data set [2] and in data set [20] were 28.7% and 65%, respectively. In data set [3], the TdeltaS came to 0.34 kcal/mol. The deltaH in [6] was -8.38 kcal/mol.
For `Cc1nn(C)c(C)c1CCCOc1cc(C(=O)O)ccc1F`, the Occ amounted to 43% in [1] and 29.7% in [2]. For the same compound, the TdeltaS in data set [3] is 4.27 kcal/mol. Moreover, the Activity in data set [4] is 32.1%. Moreover, the deltaG in data set [5] was -9 kcal/mol. The deltaH in [6] is -4.73 kcal/mol.
As for `Cc1n[nH]c(C)c1CCCOc1cc(C(=O)O)ccc1F` [ACORAMIDIS], the PB in data set [8] was found to be 18.3 µM; in [14] it was 7.8 µM. The outcome in data set [12], in data set [21], in data set [23] and in data set [18] was Active. In [22], this compound returned a Kd of 8 µM. Also, the Activity entry in data set [24] is “Dose-dependent effect”. For the same compound, the Occ in data set [25] is reported as greater than 97%; in data set [26], 81 - 94%.
